Drawing on PubChem BioAssay, this text covers viability for 39 compounds.

Activity calls are given as the source filed them.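 The calls were made as follows, unless noted: active = viability at or below 10% of carrier control in both of two separate runs; inconclusive = viability at or below 10% in only one of the two runs; inactive = the rest.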

One assay can be described thus: SK-BR-3 cell growth inhibitors, pilot screen, 24 h, human (AID 572).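 Also: compound exposure lasted between 18 and 24 h rather than exactly 24 h; 100% = carrier-treated control wells.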 The settings on record: SK-BR-3 viability, CellTiter-Glo luminescence, at 10 µM, stronger effect = lower value. (In ATP-based viability assays light output follows the ATP content of the culture.)
For orientation: viability means a read-out of living cells in per cent, often relative to untreated cells. For `CN(C)c1ccc(NC(=O)Cn2cc3c(n2)CCCC3)cc1`, the viability is 77.5% (inactive).
Consider `CCOC(=O)c1cc(NC(=O)SCC(=O)O)c(C)nc1C`, for which the viability is 82% (inactive).
Regarding `Cc1nc2ccccc2c2oc(C(=O)NCC3COc4ccccc4O3)cc12` (stereo unspecified), the viability was 103% (inactive).
On the same count and under the same terms, to `O=C(CS(=O)(=O)c1cn(Cc2ccc(F)cc2)c2ccccc12)N1CCCCC1` belongs 92% (inactive); to `Cc1ccc(C2c3c(oc4ccccc4c3=O)C(=O)N2c2nnc(C(C)C)s2)o1` (stereo unspecified), 84% (inactive).
Still for that read-out and setting: to `Cc1cc(C)c2c(=O)n(CC(=O)NCCCN3CCN(c4ccccc4F)CC3)sc2n1` belongs 107% (inactive).
The same measure, in the same setting: to `Cc1cc(=O)oc2cc(OCC#N)ccc12` belongs 112% (inactive).
`CC1=C(C(N)=O)C(c2ccccn2)n2nc(SCc3ccccc3)nc2N1` (stereo unspecified): the viability is 88% (inactive).
On to `OC1(c2cccc(C(F)(F)F)c2)CCN(c2ccc(-c3ccccc3)nn2)CC1`, for which the viability was 71.5% (inactive).
Consider `CCOC(=O)CSC1=C(C#N)C(c2ccc(C)o2)CC(=O)N1` (stereo unspecified), for which the viability is 98.5% (inactive).
The same measure, in the same setting: to `O=C(Nc1nc2c(s1)CCCC2)C1COc2ccccc2O1` (stereo unspecified) belongs 103% (inactive); to `Cc1ccccc1Cn1nc(C)c(NC(=O)c2noc3c2CCc2ccccc2-3)c1C`, 126% (inactive).
On to `O=C(C1CC1)N1CCc2cc(Br)cc(S(=O)(=O)N3CCOCC3)c21`, for which the viability is 98% (inactive).
Consider `C/C=C/COC(=O)c1[nH]c2c(c1C)C(=O)CC(c1ccco1)C2` (stereo unspecified), for which the viability is 80.5% (inactive).
Turning to `Cc1ccc2nc(NC(=O)Cn3cc4c(n3)CCCCC4)sc2c1`, the viability is 91.5% (inactive).
`Cn1c(=O)oc2cc(S(=O)(=O)N3CCN(c4ccccn4)CC3)ccc21`: the viability is 88.5% (inactive).
Consider `Cc1cccc(N(CC(=O)N2CCCC2)S(=O)(=O)c2ccccc2)c1C`, for which the viability was 106% (inactive).
In the case of `CC(Sc1n[nH]c(=O)[nH]c1=O)C(=O)OCc1ccccc1` (stereo unspecified), the viability is 94% (inactive).
The same measure, in the same setting: to `O=C(Nc1ccncc1)c1cc2ccccc2o1` belongs 113% (inactive); to `CCOc1ccccc1NC(=O)C1CCCN(S(=O)(=O)c2cccc3cccnc23)C1` (stereo unspecified), 108% (inactive); to `O=C(Nc1nc(-c2ccncc2)cs1)C1COc2ccccc2O1` (stereo unspecified), 83.5% (inactive).
For the compound `CC(C)C(CO)NC(=O)CC(=O)NC(CO)C(C)C` (stereo unspecified), the viability was 93% (inactive).
Take `C(=N\n1cnnc1)/c1cccc(OCCOc2ccccc2)c1`: the viability is 76% (inactive).
Take `C/C=C/COC(=O)c1[nH]c2c(c1C)C(=O)CC(c1ccc(N(C)C)cc1)C2` (stereo unspecified): the viability is 92% (inactive).
Still for that read-out and setting: to `Cc1ccc(C)c(N2CCN(CCCNC(=O)Cn3cc4c(n3)CCC(C)C4)CC2)c1` (stereo unspecified) belongs 90.5% (inactive).
Same read-out and setting: to `CCOC(=O)c1ccc(N=c2sc(C(=O)OC)cc(=O)n2Cc2ccco2)cc1` belongs 110% (inactive).
Still for that read-out and setting: to `Cc1ccccc1-c1nc(CN2CCC(C(=O)NC3CCN(Cc4ccccc4)CC3)CC2)c(C)o1` belongs 91% (inactive); to `CC(=O)n1cc(-c2ccncc2)c2ccccc21`, 94% (inactive); to `C/C=C/CSc1nc2c(c(=O)[nH]c(=O)n2C)n1Cc1ccc(C)cc1`, 102% (inactive).
Consider `O=C(NCCN1C(=O)C2C3C=CC(C3)C2C1=O)Nc1ccccn1` (stereo unspecified), for which the viability was 114% (inactive).
Take `CC1CCCCN1S(=O)(=O)c1ccc(NC(=O)c2cccs2)cc1` (stereo unspecified): the viability was 73.5% (inactive).
Same read-out and setting: to `CCOc1ccc(N(CC(=O)Nc2cccc(OC)c2)S(=O)(=O)c2c(C)noc2C)cc1` belongs 91.5% (inactive).
As to `CCOC(=O)N1CCN(C(=O)CN(C2CCCCC2)S(=O)(=O)c2ccc(F)cc2)CC1`, the viability was 113% (inactive).
Take `COc1cccc(-c2nc(CS(=O)(=O)CC(=O)Nc3cc(C)ccc3C)c(C)o2)c1`: the viability was 76% (inactive).
On the same count and under the same terms, to `Cc1cc(=O)oc2c1ccc1oc(/C(=N/O)c3ccccc3)c(C)c12` belongs 84% (inactive); to `Cc1cc(/C=N/n2cnnc2)c(C)n1-c1cccc(Cl)c1`, 84% (inactive); to `Cc1cc(C)c2c(=O)n(CC(=O)NCCCN3CCOCC3)sc2n1`, 98% (inactive).

The next assay is described as follows: HUVEC growth inhibition – cell-based, human, primary screen (AID 575;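 active = viability at or below 30% in both replicate assays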;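 also: 100% = median of untreated cell wells with 0.1% DMSO on each plate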). The settings on record: HUVEC proliferation, CellTiter-Glo luminescence, 72 h; at 10 µM; stronger effect = lower value. Put shortly: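 Assay system: primary human umbilical vein endothelial cells / Buffer or medium: endothelial basal medium with 2% FBS plus growth supplements / Compound dosing: one dose, 10 µM final, 0.1% DMSO / Timing: 72 h treatment at 37 °C / Signal: CTG luminescence / Benchmarks: 32 DMSO-only cell-control wells (high), 32 MePR drug-control wells (low) per plate / Plate: collagen-coated 384-well format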
Consider `CCOC(=O)c1cc(NC(=O)SCC(=O)O)c(C)nc1C`, for which the viability is 123% (inactive).
Turning to `COc1ccccc1S(=O)(=O)Cc1ccc(C(=O)NCCN2CCCCCC2)o1`, the viability was 97.5% (inactive).
On to `COc1ccc(C2C(C(=O)Nc3cccnc3)=C(C)Nc3nc(-c4cccs4)nn32)cc1OC` (stereo unspecified), for which the viability is 90.5% (inactive).
Take `Cc1cc(=O)oc2cc(OCC#N)ccc12`: the viability is 92.1% (inactive).
`CC1=C(C(N)=O)C(c2ccccn2)n2nc(SCc3ccccc3)nc2N1` (stereo unspecified): the viability is 94% (inactive).
As to `OC1(c2cccc(C(F)(F)F)c2)CCN(c2ccc(-c3ccccc3)nn2)CC1`, the viability was 86.4% (inactive).
On the same count and under the same terms, to `O=C(Nc1nc2c(s1)CCCC2)C1COc2ccccc2O1` (stereo unspecified) belongs 63.1% (inactive); to `O=C(C1CC1)N1CCc2cc(Br)cc(S(=O)(=O)N3CCOCC3)c21`, 88.5% (inactive).
For the compound `Cc1cccc(N(CC(=O)N2CCCC2)S(=O)(=O)c2ccccc2)c1C`, the viability is 112% (inactive).
Turning to `CC(Sc1n[nH]c(=O)[nH]c1=O)C(=O)OCc1ccccc1` (stereo unspecified), the viability was 116% (inactive).
With `O=C(Nc1ccncc1)c1cc2ccccc2o1`, the viability is 101% (inactive).
With `O=C(Nc1nc(-c2ccncc2)cs1)C1COc2ccccc2O1` (stereo unspecified), the viability is 67.2% (inactive).
As to `CC(C)C(CO)NC(=O)CC(=O)NC(CO)C(C)C` (stereo unspecified), the viability was 101% (inactive).
As to `C(=N\n1cnnc1)/c1cccc(OCCOc2ccccc2)c1`, the viability was 96.2% (inactive).
`C/C=C/COC(=O)c1[nH]c2c(c1C)C(=O)CC(c1ccc(N(C)C)cc1)C2` (stereo unspecified): the viability was 62.4% (inactive).
On to `CCOc1ccc(N(CC(=O)Nc2cccc(OC)c2)S(=O)(=O)c2c(C)noc2C)cc1`, for which the viability is 72.4% (inactive).
On to `CCOC(=O)N1CCN(C(=O)CN(C2CCCCC2)S(=O)(=O)c2ccc(F)cc2)CC1`, for which the viability is 97.3% (inactive).
For `COc1cccc(-c2nc(CS(=O)(=O)CC(=O)Nc3cc(C)ccc3C)c(C)o2)c1`, the viability was 70.7% (inactive).
Still for that read-out and setting: to `Cc1cc(C)c2c(=O)n(CC(=O)NCCCN3CCOCC3)sc2n1` belongs 64.1% (inactive).
